The species named for experiment [1] is Homo sapiens. Kind of experiment: Selectivity ratio of EC50 for human OX2 receptor to EC50 for human OX1 receptor.
Experiment [2] deals with T1, Orexin receptor type 2 (Homo sapiens, UniProt O43614).
T1 sequence (O43614 whole entry): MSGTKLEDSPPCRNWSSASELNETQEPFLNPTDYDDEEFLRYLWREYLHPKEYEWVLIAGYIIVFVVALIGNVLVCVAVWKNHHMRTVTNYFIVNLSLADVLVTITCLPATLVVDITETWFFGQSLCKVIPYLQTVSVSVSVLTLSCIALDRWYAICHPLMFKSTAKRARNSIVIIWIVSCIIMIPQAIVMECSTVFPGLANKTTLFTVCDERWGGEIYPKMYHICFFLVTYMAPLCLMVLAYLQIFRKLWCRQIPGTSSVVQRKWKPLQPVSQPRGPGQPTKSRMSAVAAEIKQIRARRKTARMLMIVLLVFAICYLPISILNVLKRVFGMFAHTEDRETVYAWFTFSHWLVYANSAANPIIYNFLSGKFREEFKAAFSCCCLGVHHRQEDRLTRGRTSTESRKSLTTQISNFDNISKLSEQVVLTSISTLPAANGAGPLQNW
Kind of experiment: Agonist activity at human OX2 receptor overexpressed in CHO-RD-HGA16 cells assessed as calcium mobilization after 15 mins by fluorescence assay. It counts as functional, cell-based. A general note: Calcium assays in cells follow changes in intracellular calcium, usually with a dye or a luminescent sensor.

For experiment [3], the target named is T2, Orexin/Hypocretin receptor type 1 (Homo sapiens, UniProt O43613).
T2 sequence (O43613 whole entry): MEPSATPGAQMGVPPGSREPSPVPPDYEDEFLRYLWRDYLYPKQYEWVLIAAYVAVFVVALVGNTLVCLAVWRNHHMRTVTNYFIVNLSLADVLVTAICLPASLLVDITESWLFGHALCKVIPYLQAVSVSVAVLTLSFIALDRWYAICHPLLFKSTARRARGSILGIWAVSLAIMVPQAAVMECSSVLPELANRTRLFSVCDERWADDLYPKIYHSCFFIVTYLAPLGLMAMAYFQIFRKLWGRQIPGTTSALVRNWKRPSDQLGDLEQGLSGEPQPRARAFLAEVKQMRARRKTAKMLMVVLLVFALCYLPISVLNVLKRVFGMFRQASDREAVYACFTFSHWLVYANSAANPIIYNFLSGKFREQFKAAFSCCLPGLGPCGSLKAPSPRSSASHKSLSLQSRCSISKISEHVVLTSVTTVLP
Kind of experiment: Agonist activity at human OX1 receptor overexpressed in CHO-RD-HGA16 cells assessed as calcium mobilization after 15 mins by fluorescence assay. The format is functional, cell-based. In outline:
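EC50 from 8-point half-log concentration-response curves. Values are means of at least three independent experiments in duplicate, with SEM, or means of two independent duplicate experiments.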

pEC50: −log10 of the molar value. Where a SMILES comes first, the peptide text is derived from it.

As for `CC[C@H](C)[C@H](NC(=O)CNC(=O)[C@H](C)NC(=O)[C@H](C)NC(=O)[C@H](Cc1cnc[nH]1)NC(=O)[C@H](CC(N)=O)NC(=O)CNC(=O)[C@H](C)NC(=O)CNC(=O)[C@@H](Cc1cnc[nH]1)NC(=O)[C@H](CC(C)C)NC(=O)[C@H](CC(C)C)NC(=O)[C@H](CCC(=O)O)NC(=O)[C@@H](N)Cc1ccc(O)cc1)C(=O)N[C@@H](CC(C)C)C(=O)N[C@H](C(=O)N[C@@H](CC(C)C)C(N)=O)[C@@H](C)O`, in experiment [1], the Ratio EC50 was 0.4. The pEC50 in experiment [2] is 6.21; in experiment [3], 5.81.

`CC[C@H](C)[C@H](NC(=O)CNC(=O)[C@H](C)NC(=O)[C@H](C)NC(=O)[C@H](Cc1cnc[nH]1)NC(=O)[C@H](CC(N)=O)NC(=O)CNC(=O)[C@H](C)NC(=O)CNC(=O)[C@H](Cc1cnc[nH]1)NC(=O)[C@@H](CC(C)C)NC(=O)[C@H](CC(C)C)NC(=O)[C@H](CCC(=O)O)NC(=O)[C@@H](N)Cc1ccc(O)cc1)C(=O)N[C@@H](CC(C)C)C(=O)N[C@H](C(=O)N[C@@H](CC(C)C)C(N)=O)[C@@H](C)O`: in experiment [1], the Ratio EC50 amounted to 0.3. The pEC50 in experiment [2] is 6.81; in experiment [3], 6.27.

With `CC[C@H](C)[C@H](NC(=O)CNC(=O)[C@H](C)NC(=O)[C@H](C)NC(=O)[C@H](Cc1cnc[nH]1)NC(=O)[C@H](CC(N)=O)NC(=O)[C@H](C)NC(=O)[C@H](C)NC(=O)CNC(=O)[C@H](Cc1cnc[nH]1)NC(=O)[C@H](CC(C)C)NC(=O)[C@H](CC(C)C)NC(=O)[C@H](CCC(=O)O)NC(=O)[C@@H](N)Cc1ccc(O)cc1)C(=O)N[C@@H](CC(C)C)C(=O)N[C@H](C(=O)N[C@@H](CC(C)C)C(N)=O)[C@@H](C)O` (H-YELLHGAANHAAGILTL-NH2), the Ratio EC50 in experiment [1] is 1.3. Moreover, the pEC50 in experiment [2] was 5.87; in experiment [3], 5.98.

`CC[C@H](C)[C@H](NC(=O)CNC(=O)[C@H](C)NC(=O)[C@H](C)NC(=O)[C@H](Cc1cnc[nH]1)NC(=O)[C@H](CC(N)=O)NC(=O)CNC(=O)[C@H](C)NC(=O)CNC(=O)[C@H](Cc1cnc[nH]1)NC(=O)[C@H](CC(C)C)NC(=O)[C@@H](CC(C)C)NC(=O)[C@H](CCC(=O)O)NC(=O)[C@@H](N)Cc1ccc(O)cc1)C(=O)N[C@@H](CC(C)C)C(=O)N[C@H](C(=O)N[C@@H](CC(C)C)C(N)=O)[C@@H](C)O`: in experiment [1], the Ratio EC50 came out at 0.5. Also, the negative-log EC50 (pEC50) in experiment [2] was 6.58; in experiment [3], 6.28.

For the compound `CC[C@H](C)[C@H](NC(=O)CNC(=O)[C@H](C)NC(=O)[C@H](C)NC(=O)[C@H](Cc1cnc[nH]1)NC(=O)[C@H](CC(N)=O)NC(=O)CNC(=O)[C@H](C)NC(=O)CNC(=O)[C@@H]1CCCN1C(=O)[C@H](CC(C)C)NC(=O)[C@H](CC(C)C)NC(=O)[C@H](CCC(=O)O)NC(=O)[C@@H](N)Cc1ccc(O)cc1)C(=O)N[C@@H](CC(C)C)C(=O)N[C@H](C(=O)N[C@@H](CC(C)C)C(N)=O)[C@@H](C)O` (H-YELLPGAGNHAAGILTL-NH2), the Ratio EC50 in experiment [1] stood at 1.7. The figures for the pEC50 in experiment [2] and in experiment [3] were 5.70 and 5.92, respectively.

`CC[C@H](C)[C@H](NC(=O)CNC(=O)[C@H](C)NC(=O)[C@@H](C)NC(=O)[C@H](Cc1cnc[nH]1)NC(=O)[C@H](CC(N)=O)NC(=O)CNC(=O)[C@H](C)NC(=O)CNC(=O)[C@H](Cc1cnc[nH]1)NC(=O)[C@H](CC(C)C)NC(=O)[C@H](CC(C)C)NC(=O)[C@H](CCC(=O)O)NC(=O)[C@@H](N)Cc1ccc(O)cc1)C(=O)N[C@@H](CC(C)C)C(=O)N[C@H](C(=O)N[C@@H](CC(C)C)C(N)=O)[C@@H](C)O`: the Ratio EC50 in experiment [1] was 0.7. The pEC50 is 5.90 in experiment [2] and 5.72 in experiment [3].

On to `CC[C@H](C)[C@H](NC(=O)CNC(=O)[C@H](C)NC(=O)[C@H](C)NC(=O)[C@H](Cc1cnc[nH]1)NC(=O)[C@H](CC(N)=O)NC(=O)CNC(=O)[C@H](C)NC(=O)CNC(=O)[C@H](Cc1cnc[nH]1)NC(=O)[C@H](CC(C)C)NC(=O)[C@H](CC(C)C)NC(=O)[C@@H]1CCCN1C(=O)[C@@H](N)Cc1ccc(O)cc1)C(=O)N[C@@H](CC(C)C)C(=O)N[C@H](C(=O)N[C@@H](CC(C)C)C(N)=O)[C@@H](C)O` (H-YPLLHGAGNHAAGILTL-NH2), for which, in experiment [1], the Ratio EC50 amounted to 5.1. Also, the pEC50 in experiment [2] is 6.14; in experiment [3], 6.84.

As usually defined, the pEC50 is −log10 of the EC50, conventionally taken in molar units.
